Activity calls are given as the source filed them. The calls are words filed in the database; no cut-off is given here.
Tests used:
BT-474 [1] = test: Cytotoxicity against human BT474 cancer stem cell spheroids assessed as cell viability at 20 uM after 3 days by MTS assay relative to control; conditions: BT-474, 72 h
PC-3 [2] = test: Cytotoxicity against human PC3 cells assessed as cell viability at 4 to 10 uM after 48 hrs by MTS assay relative to control; type: functional
Method in brief: (§1)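 Cells grown at 37 °C, 5% CO2, with 10% FBS and penicillin/streptomycin: MDA-MB-231, JIMT1 and DU145 in DMEM, PC3 in F12K, BT474 in Hybricare, MiaPaCa2 in DMEM plus 2.5% horse serum. Cells (7500–9000/well) were plated for 24 h, then exposed to 0–20 µM for 48 h. MTS was added for 1–4 h and OD490 read, blank-subtracted, relative to vehicle. CC50 was read from plots; mean ± SD, six independent determinations.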

JIMT-1 [3] = test: Induction of morphological changes in human JIMT1 cells at 6 uM after 4 hrs by bright field microscopic method; type: functional, cell-based
Method in brief: (§2)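 DU145 and JIMT1 grown in DMEM with 10% FBS and antibiotics, plated 24 h, then given 4–6 µM for 5–6 h (legend: 4 h). Ethidium homodimer-1 was added at 2 µM final, and cells were examined by bright-field and fluorescence microscopy at ×20. Controls: untreated cells, and 0.01% Triton X-100 for 10 min.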

MDA-MB-231 [4] = test: Cytotoxicity against human MDA-MB-231 cells assessed as decrease in cell viability at 6 uM after 48 hrs by MTS assay relative to control; type: functional
DU-145 [5] = test: Cytotoxicity against human DU145 cells assessed as decrease in cell viability at 2 to 8 uM in presence of pan-caspase inhibitor Q-VD-OPh after 48 hrs by MTS assay; type: functional, cell-based
Method in brief: (§3)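 DU145 or JIMT1 cells seeded for 24 h, then given 40 µM pan-caspase inhibitor along with varying compound concentrations. Incubation continued 48 h, then MTS (20% v/v) for 1–4 h, OD490 read. Values are blank-subtracted and relative to vehicle controls; mean ± SD.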

MDA-MB-468 [6] = test: Cytotoxicity against human MDA-MB-468 cells assessed as decrease in cell viability after 48 hrs by MTS assay; type: functional; conditions: MDA-MB-468, 48 h
U-251 [7] = test: Cytotoxicity against human U251 cells assessed as cell viability at 4 to 8 uM after 48 hrs by MTS assay relative to control; type: functional
Method in brief: (§4)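 Exponentially growing cells (7500–9000/well) were seeded for 24 h, then given compound at 0–20 µM for a further 48 h. MTS reagent (20% v/v) was added for 1–4 h and OD490 read. Blanks were cell-free media wells, and viability was expressed relative to vehicle controls. CC50 was read from viability plots; mean ± SD of six independent determinations.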

JIMT-1 [8] = test: Cytotoxicity against human JIMT1 cells assessed as cell viability at 4 to 10 uM after 48 hrs by MTS assay relative to control; type: functional
Method in brief: as §1

[9] = Cytotoxicity against human U87 cells assessed as cell viability at 4 to 8 uM after 48 hrs by MTS assay relative to control; type: functional, U-87MG ATCC
Method in brief: as §4

MDA-MB-453 [10] = test: Cytotoxicity against human MDA-MB-453 cells assessed as decrease in cell viability at 6 uM after 48 hrs by MTS assay relative to control; type: functional
MIA PaCa-2 [11] = test: Cytotoxicity against human MIAPaCa2 cells assessed as cell viability at 4 to 10 uM after 48 hrs by MTS assay relative to control; type: functional
Method in brief: as §1

MDA-MB-453 [12] = test: Cytotoxicity against human MDA-MB-453 cells assessed as decrease in cell viability after 48 hrs by MTS assay; type: functional; conditions: MDA-MB-453, 48 h
U-251 [13] = test: Cytotoxicity against human U251 cells assessed as decrease in cell viability after 48 hrs by MTS assay; type: functional; conditions: U-251, 48 h
Method in brief: as §4

[14] = Cytotoxicity against human U87 cells assessed as decrease in cell viability after 48 hrs by MTS assay; type: functional, U-87MG ATCC; conditions: U-87 MG
Method in brief: as §4

BT-549 [15] = test: Cytotoxicity against human BT549 cells assessed as decrease in cell viability after 48 hrs by MTS assay; type: functional; conditions: BT-549, 48 h
DU-145 [16] = test: Membranolytic activity in human DU145 cells at 6 uM after 4 hrs by ethidium homodimer-1 staining-based fluorescence microscopic method; type: functional, cell-based
Method in brief: as §2

MDA-MB-468 [17] = test: Cytotoxicity against human MDA-MB-468 cells assessed as decrease in cell viability at 6 uM after 48 hrs by MTS assay relative to control; type: functional
DU-145 [18] = test: Cytotoxicity against human DU145 cells assessed as cell viability at 4 to 10 uM after 48 hrs by MTS assay relative to control; type: functional
Method in brief: as §1

[19] = Cytotoxicity against human A2780C/P cells assessed as cell viability at 4 to 8 uM after 48 hrs by MTS assay relative to control; type: functional
Method in brief: as §4

A2780S [20] = test: Cytotoxicity against human A2780S cells assessed as cell viability at 4 to 8 uM after 48 hrs by MTS assay relative to control; type: functional
Method in brief: as §4

JIMT-1 [21] = test: Membranolytic activity in human JIMT1 cells at 6 uM after 4 hrs by ethidium homodimer-1 staining-based fluorescence microscopic method; type: functional, cell-based
Method in brief: as §2

BT-474 [22] = test: Cytotoxicity against human BT474 cancer stem cell spheroids assessed as decrease in cell viability at 2 to 10 uM after 3 days by MTS assay
JIMT-1 [23] = test: Cytotoxicity against human JIMT1 cells assessed as decrease in cell viability at 2 to 8 uM in presence of pan-caspase inhibitor Q-VD-OPh after 48 hrs by MTS assay; type: functional, cell-based
Method in brief: as §3

DU-145 [24] = test: Cytotoxicity against human DU145 cells assessed as decrease in cell viability after 48 hrs by MTS assay; type: functional; conditions: DU-145, 48 h
Method in brief: as §1

[25] = Cytotoxicity against human A2780C/P cells assessed as decrease in cell viability after 48 hrs by MTS assay; type: functional
Method in brief: as §4

BT-474 [26] = test: Cytotoxicity against human BT474 cells assessed as decrease in cell viability after 48 hrs by MTS assay; type: functional; conditions: BT-474, 48 h
Method in brief: as §1

Hs-578T [27] = test: Cytotoxicity against human Hs 578T cells assessed as decrease in cell viability at 6 uM after 48 hrs by MTS assay relative to control; type: functional
MDA-MB-231 [28] = test: Cytotoxicity against human MDA-MB-231 cells assessed as cell viability at 4 to 10 uM after 48 hrs by MTS assay relative to control; type: functional
Method in brief: as §1

[29] = Ratio of compound concentration showing <20% hemolysis in ovine erythrocytes to CC50 for human BT474 cells
MDA-MB-231 [30] = test: Cytotoxicity against human MDA-MB-231 cells assessed as decrease in cell viability after 48 hrs by MTS assay; type: functional; conditions: MDA-MB-231, 48 h
Method in brief: as §1

BT-474 [31] = test: Induction of disintegration of human BT474 cancer stem cell spheroids at 20 uM after 3 days by microscopic method; type: functional, cell-based
Method in brief: (§5)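 BT474 stem-cell spheroids (ALDH1-sorted, formed over 6 days in Mammocult on ultra-low adhesion plates) exposed to 0, 7.5 or 20 µM for 3 days. Integrity was judged by light microscopy at ×10 against untreated spheroid wells.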

A2780S [32] = test: Cytotoxicity against human A2780S cells assessed as decrease in cell viability after 48 hrs by MTS assay; type: functional
Method in brief: as §4

BT-474 [33] = test: Cytotoxicity against human BT474 cancer stem cell spheroids assessed as cell viability at 10 uM after 3 days by MTS assay relative to control; conditions: BT-474, 72 h
PC-3 [34] = test: Cytotoxicity against human PC3 cells assessed as decrease in cell viability after 48 hrs by MTS assay; type: functional; conditions: PC-3, 48 h
Method in brief: as §1

BT-474 [35] = test: Induction of disintegration of human BT474 cancer stem cell spheroids at 7.5 uM after 3 days by microscopic method; type: functional, cell-based
Method in brief: as §5

MIA PaCa-2 [36] = test: Cytotoxicity against human MIAPaCa2 cells assessed as decrease in cell viability after 48 hrs by MTS assay; type: functional; conditions: MIA PaCa-2, 48 h
Method in brief: as §1

BT-474 [37] = test: Cytotoxicity against human BT474 cells assessed as cell viability at 4 to 10 uM after 48 hrs by MTS assay relative to control; type: functional
Method in brief: as §1

Hs-578T [38] = test: Cytotoxicity against human Hs 578T cells assessed as decrease in cell viability after 48 hrs by MTS assay; type: functional
JIMT-1 [39] = test: Cytotoxicity against human JIMT1 cells assessed as decrease in cell viability after 48 hrs by MTS assay; type: functional; conditions: JIMT-1, 48 h
Method in brief: as §1

BT-549 [40] = test: Cytotoxicity against human BT549 cells assessed as decrease in cell viability at 6 uM after 48 hrs by MTS assay relative to control; type: functional
DU-145 [41] = test: Induction of morphological changes in human DU145 cells at 6 uM after 4 hrs by bright field microscopic method; type: functional, cell-based
Method in brief: as §2

Compound: CCCCCCCCCCCCCCCCOC[C@H](CO[C@@H]1O[C@H](CNCCCCCCCCCCCCN)[C@@H](O)[C@H](O)[C@H]1N)OC
- viability at 20 µM (BT-474 [1]): 0%
- Activity (PC-3 [2]): 0%
- Activity (JIMT-1 [3]): Active
- Activity (MDA-MB-231 [4]): >95%
- Activity (DU-145 [5]): Active
- CC50 (MDA-MB-468 [6]): 2000 nM
- Activity (U-251 [7]): 0%
- Activity (JIMT-1 [8]): 0%
- Activity [9]: 0%
- Activity (MDA-MB-453 [10]): >95%
- Activity (MIA PaCa-2 [11]): 0%
- CC50 (MDA-MB-453 [12]): 4000 nM
- CC50 (U-251 [13]): 2600 nM
- CC50 [14]: 2500 nM
- CC50 (BT-549 [15]): 2500 nM
- Activity (DU-145 [16]): inactive
- Activity (MDA-MB-468 [17]): >95%
- Activity (DU-145 [18]): 0%
- Activity [19]: 0%
- Activity (A2780S [20]): 0%
- Activity (JIMT-1 [21]): inactive
- Activity (BT-474 [22]): Active
- Activity (JIMT-1 [23]): Active
- CC50 (DU-145 [24]): 3800 nM
- CC50 [25]: 3800 nM
- CC50 (BT-474 [26]): 1600 nM
- Activity (Hs-578T [27]): >95%
- Activity (MDA-MB-231 [28]): 0%
- Ratio [29]: 15
- CC50 (MDA-MB-231 [30]): 1500 nM
- Activity (BT-474 [31]): Active
- CC50 (A2780S [32]): 2400 nM
- viability at 10 µM (BT-474 [33]): 2%
- CC50 (PC-3 [34]): 2000 nM
- Activity (BT-474 [35]): Active
- CC50 (MIA PaCa-2 [36]): 4000 nM
- Activity (BT-474 [37]): 0%
- CC50 (Hs-578T [38]): 1800 nM
- CC50 (JIMT-1 [39]): 3400 nM
- Activity (BT-549 [40]): >95%
- Activity (DU-145 [41]): Active

Source: ChEMBL document CHEMBL4052815, “Amphiphilic Modulation of Glycosylated Antitumor Ether Lipids Results in a Potent Triamino Scaffold against Epithelial Cancer Cell Lines and BT474 Cancer Stem Cells” (J Med Chem, 2017)
